Changes are numbered by the printed parent chain.
Tests used:
Test in all cases: Saturation radioligand binding with [3H]-α,β-methylene ATP
[1] = target: T1, P2X1 receptor S286A (Homo sapiens, UniProt P51575, S286A)
T1 sequence (P51575 1-399 S286A): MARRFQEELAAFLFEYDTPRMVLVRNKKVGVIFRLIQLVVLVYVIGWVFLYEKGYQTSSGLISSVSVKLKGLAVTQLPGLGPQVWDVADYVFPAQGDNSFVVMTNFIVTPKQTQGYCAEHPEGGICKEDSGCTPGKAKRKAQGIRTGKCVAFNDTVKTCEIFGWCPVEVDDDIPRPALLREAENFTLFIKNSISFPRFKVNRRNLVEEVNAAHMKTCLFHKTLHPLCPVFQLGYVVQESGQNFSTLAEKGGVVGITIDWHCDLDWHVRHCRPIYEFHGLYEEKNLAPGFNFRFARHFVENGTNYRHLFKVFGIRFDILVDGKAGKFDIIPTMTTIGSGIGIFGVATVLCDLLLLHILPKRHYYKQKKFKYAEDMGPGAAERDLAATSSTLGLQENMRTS
Outline: (§1)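 Whole HEK293 Flp-In T-REx cells stably expressing receptor, tetracycline-induced (150 ng/ml, 2 days), 15,000 cells/well, washed in HEPES binding buffer pH 7.4 with Ca2+/Mg2+. Increasing [3H]-α,β-methylene ATP added, 3 h room temperature with gentle agitation; non-specific binding with 10 μM ATP. Ice-cold 0.9% NaCl washes, scintillation counting (CCPM). Specific binding fitted one-site; values above 300 nM termed not defined.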

[2] = target: T2, P2X1 receptor E122A (Homo sapiens, UniProt P51575, E122A)
T2 sequence (P51575 1-399 E122A): T1 sequence (P51575 1-399 S286A) with E122A, A286S

[3] = target: T3, P2X1 receptor K215A (Homo sapiens, UniProt P51575, K215A)
T3 sequence (P51575 1-399 K215A): T1 sequence (P51575 1-399 S286A) with K215A, A286S
Outline: as §1

[4] = target: T4, P2X1 receptor F188L (Homo sapiens, UniProt P51575, F188L)
T4 sequence (P51575 1-399 F188L): T1 sequence (P51575 1-399 S286A) with F188L, A286S
Outline: as §1

[5] = target: T5, P2X1 receptor K136A (Homo sapiens, UniProt P51575, K136A)
T5 sequence (P51575 1-399 K136A): T1 sequence (P51575 1-399 S286A) with K136A, A286S
Outline: as §1

[6] = target: T6, P2X1 receptor R292A (Homo sapiens, UniProt P51575, R292A)
T6 sequence (P51575 1-399 R292A): T1 sequence (P51575 1-399 S286A) with A286S, R292A
Outline: as §1

Nc1ncnc2c1ncn2[C@@H]1O[C@H](COP(=O)(O)CP(=O)(O)OP(=O)(O)O)[C@@H](O)[C@H]1O [α,β-methylene ATP]
binding affinity compared to WT-P2X1 [1]: comparable to that of WT-P2X1 | binding affinity compared to WT-P2X1 [2]: beyond the threshold that could be accurately measured | binding affinity compared to WT-P2X1 [3]: similar | binding affinity compared to WT-P2X1 [4]: similar | binding affinity compared to WT-P2X1 [5]: similar | binding affinity compared to WT-P2X1 [6]: reduced

Source: paper PMC11439047 (Nature Communications, 2024)
